According to publication PMC3565245 (Current Chemical Genomics, 2012):
Structures can show the parent of a compound that is named as a salt. Where two headings read alike, the source gives them in different places. One block for each molecule: values may come before it.

Legend:
[1] = biological target: T1, Giardia lamblia carbamate kinase (glCK) (Giardia intestinalis, UniProt A8BB85); experiment: Luminescence-based carbamate kinase assay in 1536-well format; assay type: biochemical; conditions: for Efficacy (% Inhibition): maximal response of the fitted curve, luminescence assay
T1 sequence (A8BB85 1-316): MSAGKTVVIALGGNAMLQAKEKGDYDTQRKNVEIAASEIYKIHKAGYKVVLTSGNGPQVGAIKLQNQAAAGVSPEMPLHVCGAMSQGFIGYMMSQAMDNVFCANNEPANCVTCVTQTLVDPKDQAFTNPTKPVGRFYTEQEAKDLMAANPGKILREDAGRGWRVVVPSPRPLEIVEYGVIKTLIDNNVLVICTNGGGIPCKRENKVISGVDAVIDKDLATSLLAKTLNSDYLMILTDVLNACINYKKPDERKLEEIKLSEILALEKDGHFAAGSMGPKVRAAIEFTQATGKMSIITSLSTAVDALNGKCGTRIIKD
In short: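 Reaction was started with ADP/carbamoyl phosphate (final 150 µM) plus ATPLite and run 20 min at room temperature before the luminescence read. Data were normalized to DMSO and no-enzyme wells, pattern-corrected, and Hill-fitted for IC50 and efficacy.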

[2] = biological target: T2, glCK (Giardia intestinalis, UniProt A8BB85); experiment: Absorbance-based carbamate kinase assay; assay type: biochemical, Giardia lamblia
T2 sequence (A8BB85 1-316): T1 sequence (A8BB85 1-316)
In short: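 Coupled absorbance assay at room temperature. glCK in 20 mM Tris-HCl pH 7.5 was preincubated 15 min with test compound (final 0.002, 0.02, 0.2, 1, 2, 20, 200 μM; enzyme final 5 nM). It was then added to substrate mix (ADP, carbamoyl phosphate, final 40 µM; 30 mM MgCl2, glucose, NADP, hexokinase, G6P dehydrogenase). NADPH was followed at 340 nm, and IC50 was derived from initial velocities.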

[3] = system: Giardia infection; conditions: cited from earlier work
[4] = system: Giardia; conditions: maximum screening concentration of 38.3 µM; cited from earlier work
[5] = system: giardiasis; conditions: giardiasis standard of care; cited from earlier work
[6] = substrate: Nc1ncnc2c1ncn2[C@@H]1O[C@H](COP(=O)(O)OP(=O)(O)O)[C@@H](O)[C@H]1O; experiment: Steady-state kinetics of glCK, luminescence assay in 384-well format; assay type: biochemical, Giardia lamblia; conditions: other: room temperature, substrate of glCK; pH 8.0
[7] = IC50 Luminescence Assay, Table 3, secondary assay comparison

IC50 [1, 7]: 16300 nM
Efficacy (% Inhibition) [1]: 77.4%
IC50 [2]: 2700 nM
Molecule: Oc1cccc(O)c1O [Pyrogallol]

IC50 [1, 7]: 3260 nM
Efficacy (% Inhibition) [1]: 89.4%
IC50 [2]: > 200000 nM
Molecule: CN1CCc2cccc3c2[C@H]1Cc1ccc(O)c(O)c1-3 [Apomorphine hydrochloride hemihydrate]

IC50 [1, 7]: 650 nM
Efficacy (% Inhibition) [1]: 85.5%
IC50 [2]: 540 nM
Molecule: O=C(O)[C@@H](S)[C@@H](S)C(=O)O [Succimer]

IC50 [1, 7]: 650 nM
Efficacy (% Inhibition) [1]: 89.2%
IC50 [2]: 11400 nM
Molecule: O=C(O)c1cc(O)c(O)c(O)c1 [Gallic acid]

IC50 [1, 7]: 6510 nM
Efficacy (% Inhibition) [1]: 80.2%
IC50 [2]: 11700 nM
Molecule: O=C(O)Cc1ccc(O)c(O)c1 [3,4-Dihydroxyphenylacetic acid]

Efficacy (% Inhibition) [1]: 84.5%
Molecule: Oc1ccc(C2CNCCc3c2cc(O)c(O)c3Cl)cc1 (stereo not drawn) [Fenoldopam]

IC50 [1, 7]: 5800 nM
Efficacy (% Inhibition) [1]: 79.4%
IC50 [2]: > 200000 nM
Molecule: C[C@@](Cc1ccc(O)c(O)c1)(NN)C(=O)O [Carbidopa]

Further lines, the molecule ahead of its results:

Molecule: CN(C)C(=S)SSC(=S)N(C)C [Thiram]
anti-giardial activities in a mouse model [3]: anti-giardial activities
IC50 ([1]; IC50, values of the running text, chelator class): 4100 nM
IC50 [1, 7]: 4110 nM
Efficacy (% Inhibition) [1]: 92.3%
IC50 [2]: 640 nM
activity in Giardia killing screen (>30% reduction in ATP content) [4]: active

Molecule: CC(C)(C)C(=O)OCOP(=O)(COCCn1cnc2c(N)ncnc21)OCOC(=O)C(C)(C)C [Adefovir dipivoxil]
IC50 [1, 7]: 16300 nM
Efficacy (% Inhibition) [1]: 83.6%
IC50 [2]: > 200000 nM

Molecule: CCN(CC)C(=S)SSC(=S)N(CC)CC [Disulfiram]
anti-giardial activities in a mouse model [3]: anti-giardial activities
IC50 [1, 7]: 580 nM
Efficacy (% Inhibition) [1]: 90.5%
IC50 [2]: 1390 nM
activity in Giardia killing screen (>30% reduction in ATP content) [4]: active

Molecule: O=C1C2CC=CCC2C(=O)N1SC(Cl)(Cl)Cl (stereo not drawn) [Captan]
IC50 [1, 7]: 2590 nM
Efficacy (% Inhibition) [1]: 88.6%
IC50 [2]: 470 nM

Molecule: CCOC(=S)SSC(=S)OCC [Bis(ethylxanthogen)]
Efficacy (% Inhibition) [1]: 82.3%

Molecule: CCS(=O)(=O)CCn1c([N+](=O)[O-])cnc1C [tinidazole]
single course cure rates [5]: 80–95%

Molecule: Oc1cc2c(cc1O)[C@H]1c3ccccc3CN[C@@H]1CC2 (racemic) [Dihydrexidine hydrochloride]
Efficacy (% Inhibition) [1]: 82.9%

Molecule: Cc1ncc([N+](=O)[O-])n1CCO [metronidazole]
single course cure rates [5]: 80–95%

Molecule: N.N.[Cl][Pt][Cl] [Cisplatin]
Efficacy (% Inhibition) [1]: 88.2%

Molecule: O=C([O-])c1ccccc1-c1c2cc(Br)c(=O)cc-2oc2[c]([Hg+])c([O-])c(Br)cc12.[Na+].[Na+].[OH-] [Mercurochrome]
Efficacy (% Inhibition) [1]: 93.8%
IC50 ([1]; read-out: IC50 Luminescence Assay, Table 3, secondary assay comparison): 2060 nM
IC50 ([2]; read-out: IC50 Absorbance Assay, 5 nM glCK, inhibitor up to 200 μM): 220 nM

Molecule: CCN(CC)C(=S)S [Ditiocarb]
Efficacy (% Inhibition) [1]: 77.7%
activity in Giardia killing screen (>30% reduction in ATP content) [4]: active

Molecule: OC[C@H]1O[C@H]([S-])[C@H](O)[C@@H](O)[C@@H]1O.[Au+] [Aurothioglucose]
Efficacy (% Inhibition) [1]: 81.2%

B1: glCK (Giardia lamblia ATCC 50803) (protein)
chain: T1 sequence (A8BB85 1-316)
Km [6]: 58.3 ± 2.4 µM
